pEC50, pIC50: −log10 of the molar value. Calls of active or inactive are those of the source. The rule behind the calls is not given here.
How the values were obtained:
Aorta [1] = test: Vasodilatory activity at endothelium denuded Wistar rat thoracic aorta assessed as relaxation of phenylephrine-induced contraction; assay type: functional, tissue-based
Procedure, shortened: (§1)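 Male Wistar rat (180–200 g) thoracic aorta strips at 37 °C, 95% O2/5% CO2, pH 7.4, equilibrated 1.5 h, then precontracted with 1 μM L-phenylephrine. Cumulative vasodilator concentrations added at plateau; isometric recording. EC50 ± SEM from at least five experiments. ODQ runs: 1 μM inhibitor added before contraction, preincubated ≥30 min before vasodilator.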

Aorta [2] = test: Vasodilatory activity at endothelium denuded Wistar rat thoracic aorta assessed as relaxation of phenylephrine-induced contraction preincubated for 30 mins before phenylephrine challenge in presence of 1 uM soluble guanylate cyclase inhibitor H-[1,2,4]Oxadiazolo[4,3-a]quinoxalin-1-one; assay type: functional, tissue-based; procedure, shortened: as §1
Platelet = test: Antiaggregatory activity in plasma rich human platelets assessed as inhibition of collagen-induced platelet aggregation at 300 uM preincubated for 10 mins before collagen challenge measured 10 mins after stimulus addition; assay type: functional
Procedure, shortened: (§2)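 Human PRP from citrated venous blood of drug-free healthy volunteers, centrifuged 210g for 20 min. Compound (vehicle 0.5% DMSO) preincubated 10 min, then collagen at submaximal 0.8–1.5 μg/mL. Light-transmission aggregometry with stirring at 1000 rpm, 37 °C, recorded 10 min. Reported as % inhibition versus control (at 300 μM) or IC50 by nonlinear regression. At least five experiments.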

[3] = Chemical stability of the compound in acidic medium assessed as unchanged compound after 3 hrs at pH 1 by RP-HPLC analysis; assay type: physicochemical; details: read-out: Stability
Procedure, shortened: (§3)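 A 0.5 mM DMSO solution (2 mL) was diluted to 10 mL with 0.1 M HCl (pH 1.0) or 50 mM phosphate buffer (pH 7.4). Held at 37 ± 0.5 °C and sampled over time by RP-HPLC on C18 with acetonitrile/water 0.1% TFA gradient. Percent unchanged reported at 3 h. Triplicate.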

[4] = Antiaggregatory activity in plasma rich human platelets assessed as inhibition of collagen-induced platelet aggregation preincubated for 10 mins before collagen challenge measured 10 mins after stimulus addition; assay type: functional; procedure, shortened: as §2
[5] = Chemical stability of the compound in phosphate buffer assessed as unchanged compound after 3 hrs at pH 7.4 by RP-HPLC analysis; assay type: physicochemical; details: read-out: Stability; procedure, shortened: as §3
[6] = Half life in human serum at 200 uM by RP-HPLC analysis; assay type: ADME
Procedure, shortened: (§4)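 DMSO stock (10 mM) added to prewarmed human serum (male AB plasma) to a final 200 μM. Incubated at 37 ± 0.5 °C; aliquots deproteinized with acetonitrile containing 0.1% TFA. Parent, aspirin and metabolites quantified by RP-HPLC, calibration 1–200 μM. Pseudo-first-order half-life; peak aspirin expressed as % of initial carbonate. At least triplicate.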

Homo sapiens = species: Homo sapiens; test: Chemical stability of compound in human serum assessed as maximal amount of aspirin released; assay type: ADME; procedure, shortened: as §4
Aorta [7] = test: Vasodilatory activity at endothelium denuded Wistar rat thoracic aorta assessed as relaxation of KCL-induced contraction preincubated for 30 mins before KCL challenge; assay type: functional, tissue-based
Procedure, shortened: (§5)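 Endothelium-denuded thoracic aorta strips from male Wistar rats (180–200 g) at 37 °C, gassed 95% O2/5% CO2, pH 7.4. Equilibrated 1.5 h, contracted with 25 mM KCl, then cumulative compound concentrations added at plateau; isometric tension recorded. EC50 ± SEM; at least five experiments. For glibenclamide runs, 10 μM added before contraction, ≥30 min before vasodilator.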

Aorta [8] = test: Vasodilatory activity at endothelium denuded Wistar rat thoracic aorta assessed as relaxation of KCl-induced contraction preincubated for 30 mins before KCl challenge in presence of 10 uM ATP-modulated K+ channel inhibitor glibenclamide; assay type: functional, tissue-based; procedure, shortened: as §5

SMILES | pEC50 (Aorta [1]) | pEC50 (Aorta [2]) | Activity (Platelet) | remaining at 3 h [3] [%] | pIC50 [4] | remaining at 3 h [5] [%] | half-life at 200 µM [6] [min] | Activity (Homo sapiens) [%] | pEC50 (Aorta [7]) | pEC50 (Aorta [8])
O=[N+]([O-])OCCCc1ccc(O)cc1 | 6.00 | < 4.00 |  |  |  |  |  |  |  | 
O=[N+]([O-])OCCCO [ABRUCOMSTAT] | 5.40 | < 4.00 | inactive |  |  |  |  |  |  | 
CC(=O)Oc1ccccc1C(=O)OCOC(=O)OCCOc1ccc(-c2cc(=S)ss2)cc1 |  |  |  | 98 | 4.80 | 96 | 3 | 42 |  | 
CC(=O)Oc1ccccc1C(=O)OCOC(=O)Oc1ccc(CCCO[N+](=O)[O-])cc1 |  |  |  | 98 | 4.17 | 98 | 1.6 | 40 |  | 
CC(=O)Oc1ccccc1C(=O)OCOC(=O)Oc1ccc(-c2cc(=S)ss2)cc1 |  |  |  | 96 | 3.82 | 80 | 2.1 | 36 |  | 
O=[N+]([O-])OCC(Cc1ccc(O)cc1)O[N+](=O)[O-] (configuration not stated) | 6.89 | < 4.00 | inactive |  |  |  |  |  |  | 
Oc1ccc(-c2cc(=S)ss2)cc1 |  |  | inactive |  |  |  |  |  | 5.23 | 4.77
CC(=O)Oc1ccccc1C(=O)OCOC(=O)OCCCO[N+](=O)[O-] |  |  |  | 98 | 3.71 | 98 | < 1 | 9 |  | 
OCCOc1ccc(-c2cc(=S)ss2)cc1 |  |  |  |  |  |  |  |  | 5.10 | 4.80
CC(=O)Oc1ccccc1C(=O)OCOC(=O)Oc1ccc(CC(CO[N+](=O)[O-])O[N+](=O)[O-])cc1 (configuration not stated) |  |  |  | 98 | 3.99 | 95 | 2.2 | 34 |  | 
CC(=O)Oc1ccccc1C(=O)O [ASPIRIN] |  |  |  | 90 | 4.27 | 90 | 63 |  |  | 
CC(=O)Oc1ccccc1C(=O)OCOC(=O)OCC(CO[N+](=O)[O-])O[N+](=O)[O-] (configuration not stated) |  |  |  | 98 | 4.03 | 85 | < 1 | 25 |  | 
